Arr AP2 block – blocks beta-arrestin peptide binding to AP2 adaptin; FITC-arrestin peptide / GST-AP2 beads, flow cytometry; AP2 beta2 appendage carries R879A mutation; inhibition, % at 10 µM; 340,000 tested, 0.31% active;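 active means inhibition above a set limit, near 3 SD of compounds lacking own fluorescence, cut at about 54% in these data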;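 further: plate controls were DMSO wells for no effect and 5 µM unlabelled arrestin peptide for full effect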
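Test system: GST-tagged AP2 beta2-adaptin appendage (R879A) on 4 µm glutathione beads; also added: fluorescein-tagged arrestin peptide at 50 nM final; timing: 12 min plus 1 h, RT; signal: flow cytometry, FL1 (488/535 nm); read-out: percent drop in bead-associated FITC signal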
NALP1 inh – blocks the NALP1 inflammasome reconstituted in yeast; S. cerevisiae NALP1/ASC/caspase-1 growth, X-gal OD620, 72 h; inhibition, % at 10 µM; 280,000 tested, 0.61% active; AID 2071; in the data active means inhibition mostly above about 24%, no sharp cut-off; inactive means mostly below about 32%
DSG3 Ab inh – inhibitors of pemphigus antibody binding to human desmoglein-3; P32926; DSG3-coupled beads, scFv-anti-DSG3-GFP binding, flow cytometry; stronger effect = lower value; binding (percent of control), % at 10 µM; 310,000 tested, 0.48% active;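 active means binding more than 3 SD below its plate's average and above zero; inconclusive means below that plate limit but binding exactly zero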;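 further: hits lower antibody fragment binding to DSG3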
Target sequence (P32926 whole entry, looked up, the tested form may be a part): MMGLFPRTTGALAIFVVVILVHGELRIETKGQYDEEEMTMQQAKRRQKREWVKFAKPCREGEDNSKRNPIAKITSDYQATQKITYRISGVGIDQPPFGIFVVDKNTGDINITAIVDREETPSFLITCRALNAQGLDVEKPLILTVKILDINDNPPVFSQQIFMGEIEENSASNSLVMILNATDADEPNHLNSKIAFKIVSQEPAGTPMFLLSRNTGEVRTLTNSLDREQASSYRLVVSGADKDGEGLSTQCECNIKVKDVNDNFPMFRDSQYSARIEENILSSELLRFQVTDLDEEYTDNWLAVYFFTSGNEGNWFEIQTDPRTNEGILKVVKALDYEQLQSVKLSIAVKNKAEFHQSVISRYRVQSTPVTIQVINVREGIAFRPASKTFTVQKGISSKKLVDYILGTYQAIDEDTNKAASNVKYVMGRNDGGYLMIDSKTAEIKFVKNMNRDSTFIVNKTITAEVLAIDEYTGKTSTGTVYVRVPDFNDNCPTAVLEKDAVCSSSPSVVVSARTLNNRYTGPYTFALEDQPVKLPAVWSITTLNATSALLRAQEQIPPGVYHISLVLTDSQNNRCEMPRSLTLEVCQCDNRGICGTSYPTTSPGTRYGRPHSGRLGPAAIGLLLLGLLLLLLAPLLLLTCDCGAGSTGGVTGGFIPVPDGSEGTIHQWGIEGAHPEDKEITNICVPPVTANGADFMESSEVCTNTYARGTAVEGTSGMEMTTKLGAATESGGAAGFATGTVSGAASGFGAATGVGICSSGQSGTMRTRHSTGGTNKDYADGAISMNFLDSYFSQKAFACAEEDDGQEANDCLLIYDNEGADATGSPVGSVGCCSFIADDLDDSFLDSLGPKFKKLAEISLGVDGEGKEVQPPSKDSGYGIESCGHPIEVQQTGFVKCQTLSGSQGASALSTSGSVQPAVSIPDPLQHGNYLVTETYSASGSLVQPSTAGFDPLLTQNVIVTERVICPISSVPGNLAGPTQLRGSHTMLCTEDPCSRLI
PolyA inhibitor – yeast polyadenylation inhibition | 300,000 tested, 0.02% active | AID 1875 | activity score, % at 12 µM | S. cerevisiae SKY197-pL101 polyadenylation reporter, beta-gal luminescence; efflux-impaired pdr1/pdr3 knockout yeast; score 100 = 6 SD above DMSO;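 active means lowest replicate activity score at least 50, where 100 means six control SD above control mean; inconclusive means lowest score under 50 but half or more replicates reach 50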;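 further: yeast exposed to compound for 9 h at 30 °C; higher score means more reporter readthrough which indicates perturbed polyadenylation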
NALP3 yeast inh – inhibitors of NALP3 inflammasome in yeast; 330,000 tested, 0.39% active; inhibition, % at 10 µM; AID 2825; Yeast reconstituted NLRP3/ASC/caspase-1, beta-gal luminescence, 24 h;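 active means inhibition of 50% or more; inactive means inhibition below 50%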;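 further: plate controls were induced DMSO wells for no effect and uninduced yeast grown without galactose for full effect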
ALR inh – human ALR oxidase inhibition via reduced H2O2. P55789. purified ALR, DTT oxidation, H2O2 HRP-luminol luminescence. inhibition, % (no concentration beside the values). 290,000 tested, 3.8% active. AID 485317;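 active means mean replicate inhibition above about 79%, with every replicate also reaching it, limit read from the data; inconclusive means only one of the two criteria met; inactive means mean below limit and not every replicate reaching it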
Starred values were filed as active, the others as inactive; u = inconclusive; x = not tested or not shown. This is a sample that favours compounds with a hit; in the whole collection about 4.6% have one here.

SMILES	Arr AP2 block	NALP1 inh	DSG3 Ab inh	PolyA inhibitor	NALP3 yeast inh	ALR inh
CC(=O)N1CCc2cc(S(=O)(=O)CCC(=O)N(C)Cc3ccco3)ccc21	-22	-5	x	-12	10	0
O=C(Cn1ncc2c([nH]c3ccccc32)c1=O)N1CCN(c2ccccn2)CC1	5	10	-6.6*	-5	5	0
CN(C)c1ccc(C2N(c3ccc(Cl)cc3)C(=O)C3CCCN32)cc1 (stereo not given)	0	9	112	2	4	64
Oc1ccccc1-c1nnc(COc2ccccc2)o1	3	-2	109	-8	13	-5
CSc1ccc(N/N=C(/C#N)S(=O)(=O)C(C)(C)C)cc1	-4	7	96	-5	17	36
CC(=O)NCC(=O)OC(C)C(=O)Nc1ccc(C(C)=O)cc1 (stereo not given)	-3	x	x	8	-7	-27
N#Cc1ccccc1S(=O)(=O)N1CCN(C(=O)CN(Cc2ccco2)Cc2cccs2)CC1	x	x	100	x	x	x
Cc1cc(NC(=O)CSc2cn(CC(=O)N(C(C)C)C(C)C)c3ccccc23)no1	1	12	104	0	1	98*
O=C(CNC(=S)NC(=O)c1cccs1)c1ccccc1	-1	15	107	-18	16	-1
Cc1oc(-c2ccccc2Cl)nc1CS(=O)CC(=O)NCc1ccc(Cl)cc1 (stereo not given)	-14	-10	103	-11	9	99*
COC(=O)c1ccc(CSc2nc3ccccc3s2)o1	8	43	x	-37	41	2
CC(=O)Nc1nc2cc3c(cc2s1)OCO3	-16	-6	101	-13	15	-4
COc1cc(OC)cc(-c2c(-c3cccs3)c3cc(-c4ccc(CN5CCOCC5)cc4)ccc3n2C)c1	11	x	99	x	10	2
N#C/C(=N\Nc1ccccc1)C(N)=S	27	-33	95	-4	23	92*
C=CCc1cc(/C=C2/NC(=O)NC2=O)cc(OCC)c1O	-16	-2	104	4	11	9
COc1ccc(CNc2ccc3c(c2)nc(C)n3C)cc1	12	-5	104	-9	18	89*
COc1cc(OC)cc(C(=O)O/N=C(\N)c2ccncc2)c1	-9	24	112	-24	6	-1
COCC(=O)NCc1ccc2c(c1)cc(C)n2C	7	22	81	9	16	-19
O=C(Cc1ccc(Cl)cc1)N1CCN(c2ccccc2)CC1	-7	24	96	2	11	88*
O=C(Nc1ccc(S(=O)(=O)NCc2ccccc2)cc1)C1CCCCC1	-6	32*	52	-12	4	-16
COc1ccc(N)cc1NC(=O)CN1CCCC1	1	13	91	6	0	97*
Nc1ccc(C(=O)N2CCN(S(=O)(=O)c3ccc4c(c3)OCCCO4)CC2)cc1[N+](=O)[O-]	30	x	88	x	16	-22
CCOC(=O)Nc1sc(NS(=O)(=O)c2ccccc2)nc1C	3	-2	99	0	12	98*
O=c1[nH]cc(CCCc2ccccc2)c(=O)[nH]1	x	x	100	x	x	x
CN(C)CCCN(C(=O)CCS(=O)(=O)c1ccccc1)c1nc2cc3c(cc2s1)OCO3	39	50*	104	28	40	42
SMILES	Arr AP2 block	NALP1 inh	DSG3 Ab inh	PolyA inhibitor	NALP3 yeast inh	ALR inh
Cc1ccc(-c2nc(CS(=O)CC(=O)NCc3ccc(F)cc3)c(C)o2)cc1 (stereo not given)	3	10	112	-1	-16	99*
CCOC(=O)c1c(NC(=S)Nc2ccccc2)sc2c1CCN(CC)C2	9	6	164	-14	6	87*
CCc1nc2cccnc2n1-c1ccc(CC(=O)NCCOC)cc1	34	20	100	0	2	x
O=C(CSc1nc2ccccc2[nH]1)Nc1nc(-c2cccc(Br)c2)cs1	0	0	x	-4	4	34
CCCCOc1ccc(-c2c(C#N)c(N)[nH]c(=S)c2C#N)cc1	-3	-8	107	-17	5	88*
C/C(=N\NC(=O)c1cccc(N/N=C(\C)c2ccncc2)c1)c1ccncc1	-2	16	107	32	-4	99*
COc1cc(/C=N/NC(=O)c2ccncc2)ccc1OC(=O)c1cc(OC)c(OC)c(OC)c1	-5	-14	u	-3	9	x
CC(C)n1c(/C=C/[C@H](O)C[C@H](O)CC(=O)O)c(-c2ccc(F)cc2)c2ccccc21	-6	x	x	x	20	99*
Cc1ccc(NC(NC(=O)c2ccccc2[N+](=O)[O-])C(Cl)(Cl)Cl)cc1 (stereo not given)	35	20	116	-4	4	99*
CCOc1ccc(CCNC(=O)C2CC(=O)N(c3ccc4c(c3)OCCO4)C2)cc1OCC (stereo not given)	22	x	96	5	8	-3
CCN(CC(=O)Nc1ccc(OC)cc1)CC(=O)Nc1cccc(S(=O)(=O)N2CCOCC2)c1	x	x	101	x	x	x
CC(Oc1ccc(Cl)cc1Cl)C(=O)NCCCN1CCOCC1 (stereo not given)	-5	41*	102	9	19	-7
O=C(CNC(=O)c1ccccn1)N/N=C/c1ccc2c(c1)OCO2	-4	45	103	23	-17	72
CN(C)S(=O)(=O)c1cccc(NC(=O)CSc2nc3c(cc2C#N)C(=O)CC(C)(C)C3)c1	12	26	100	11	17	98*
O=[N+]([O-])c1ccc2cn[nH]c2c1	7	28	43*	2	29	-22
CCOC(=O)c1ccc(NC(=O)NC2=NCCS2)cc1	x	x	96	x	x	x
Cc1c(S(=O)(=O)N2CCN(c3cccc(C(F)(F)F)c3)CC2)c(=O)n(C)c(=O)n1C	-5	x	87	-12	14	x
COc1ccccc1NS(=O)(=O)c1ccc(C(=O)N2CCN(c3ccccn3)CC2)cc1	-8	x	x	x	8	-12
C[C@H](CO)N1C[C@H](C)[C@@H](CN(C)S(=O)(=O)c2ccc(F)cc2)Oc2c(NS(=O)(=O)c3ccc(F)cc3)cccc2C1=O	-2	x	95	x	12	x
CCOc1ccccc1C(=O)Nc1cccc2ccccc12	-19	-3	94	-16	32	1
O=C(NC(=S)N1CCN(c2ccccc2)CC1)c1ccco1	-19	x	98	x	29	98*
COc1ccccc1CC(=O)Nc1ccccc1O	3	3	110	11	11	89*
CCOc1cccc(/C=C(/C#N)c2nc3ccccc3[nH]2)c1OCC(=O)O	-9	2	94	7	24	98*

Screens deposited in PubChem BioAssay by several laboratories.
